Data reported in PubChem BioAssay AID1040 (The Scripps Research Institute Molecular Screening Center, 2008).
The whole screen tested about 200,000 compounds, of which about 2,000 (1%) were called active. The entries come from a sample that favours actives as a whole. Values without a mark were called inactive.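 The calls were made as follows: active = inhibition above the campaign mean inhibition of all tested compounds plus 3 SD (cut at about 20% in these data); inactive = the rest.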

Each molecule was assayed against Neuropeptide Y receptor type 1 (Homo sapiens) (UniProt P25929) (assay: NPY-Y1 receptor antagonists, primary screen, cell-based (AID 1040;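 also: 0% = DMSO wells given NPY plus isoproterenol and 100% = isoproterenol alone without NPY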)). Details: HEK293-CNG Y1 cells, membrane potential fluorescence; at 3.6 µM; active compounds read high; NPY at EC95, then isoproterenol.
Neuropeptide Y receptor type 1 (Homo sapiens), sequence (P25929 whole entry, looked up): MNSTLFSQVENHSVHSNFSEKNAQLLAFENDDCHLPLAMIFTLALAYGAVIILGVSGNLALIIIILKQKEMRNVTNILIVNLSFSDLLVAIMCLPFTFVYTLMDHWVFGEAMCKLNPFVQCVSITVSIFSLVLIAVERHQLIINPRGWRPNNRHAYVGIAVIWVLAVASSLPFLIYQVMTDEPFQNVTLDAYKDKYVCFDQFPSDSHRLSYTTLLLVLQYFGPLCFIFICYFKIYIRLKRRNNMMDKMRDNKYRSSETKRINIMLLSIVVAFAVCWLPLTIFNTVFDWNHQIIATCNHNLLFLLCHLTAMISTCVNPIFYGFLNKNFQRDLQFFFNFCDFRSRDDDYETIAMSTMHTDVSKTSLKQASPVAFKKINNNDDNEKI
How it was run: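 Test system – HEK293 Y1/CNG channel cell line · Also added – NPY agonist 25 nM, then isoproterenol 1 µM plus Ro 20-1724 25 µM · Compound dosing – one concentration, 3.6 µM, in 0.4% DMSO · Schedule – compound incubation 1 h at room temperature, readout 45 min post-stimulation · Technique – fluorescence, membrane potential probe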

Row | Compound | inhibition
1 | CCOc1ccc(CCNC(=O)C2=C(C)C(=O)OC23CCC(C)CC3)cc1OCC (stereo not given) | 8.46%
2 | CC1COc2ccccc2N1C(=O)c1cccnc1Cl (stereo not given) | 1.41%
3 | COc1ccc(C(=O)NC(Cc2ccc(OC(=O)c3ccc(OC)cc3)cc2)C(=O)O)cc1 (stereo not given) | 3.87%
4 | COc1ccc2c3c(c(=O)oc2c1OCC(=O)C(C)(C)C)CCCC3 | 10.2%
5 | O=C(NC(=S)Nc1cccc(-c2ccc(CO)o2)c1)c1cccs1 | 4.06%
6 | Cc1c(Cl)c([N+](=O)[O-])nn1CC(=O)NCC1CCCO1 (stereo not given) | -5.55%
7 | Cc1nc2cc(NC(=O)NC3CC3)ccc2n1C | -0.07%
8 | CCCCCCC(=O)Nc1nc(C)c(-c2csc(Nc3cccc(OC)c3)n2)s1 | 28.2% (active)
9 | COC(=O)CSc1nc(C2CC2)nc2ccccc12 | 3.03%
10 | NNC(=O)c1cnn(-c2ccccc2)c1C(F)(F)F | 3.72%
11 | Cc1cc(C)nc(NS(=O)(=O)c2ccc(N/C=C\C(=O)c3cccs3)cc2)n1 | 1.24%
12 | CN(C)S(=O)(=O)c1cc(NC(=O)CN2C(=O)NC3(CCCc4ccccc43)C2=O)ccc1Cl (stereo not given) | -4.16%
13 | COc1ccc(NC(=O)/C(C#N)=C\c2cc(OC)c(OCc3ccc(C(=O)O)cc3)cc2Br)cc1 | 2.86%
14 | CC1CCc2c(sc3nc4n(c(=O)c23)CCS4)C1 (stereo not given) | -3.28%
15 | CCS(=O)(=O)n1nc(-c2ccccc2)nc1SCc1ccccc1 | 28.2% (active)
16 | CCC(=O)c1ccc(N2CCN(C(=O)c3cc([N+](=O)[O-])ccc3F)CC2)c(F)c1 | -2.39%
17 | O=C(Nc1nc2ccc([N+](=O)[O-])cc2s1)c1ccc(S(=O)(=O)N2CCCc3ccccc32)cc1 | -0.71%
18 | CC(C)Cn1cnc2c1c(=O)n(CC(O)c1ccccc1)c(=O)n2CC(C)C (stereo not given) | 20.6% (active)
19 | COCCNc1nc2nonc2nc1N1CCCC1c1nccs1 (stereo not given) | 0.14%
20 | O=C(N/N=C/c1ccc(Br)o1)c1cncc(Br)c1 | 0.31%
21 | CCCOc1ccc(C(=O)C(CCC(CNCC)C(=O)c2ccc(OCCC)cc2)CNCC)cc1 (stereo not given) | 41.9% (active)
22 | CCCSc1nc(NCc2ccco2)c2c3c(sc2n1)COC(C)(CC)C3 (stereo not given) | 30.4% (active)
23 | CC(Nc1nc(N2CCN(CCO)CC2)nc2ccccc12)c1ccccc1 (stereo not given) | 22.2% (active)
24 | CCCCC(=O)Nc1nc(C)c(-c2csc(Nc3ccc(Cl)cc3)n2)s1 | 4.16%
25 | COC(=O)c1cc(C(=O)CSc2nc(C)cc(C)n2)ccc1O | -2.7%

Row | Compound | inhibition
26 | O=C1Nc2cc(Cl)c(Cl)cc2N(O)N1c1ccccc1Cl | 1.81%
27 | Cc1cc(C)nc(SC2CCCCC2NS(=O)(=O)c2ccc(Cl)cc2)n1 (stereo not given) | 4.03%
28 | COC(=O)c1nc2n(n1)C(c1ccc([N+](=O)[O-])cc1)C(C(=O)Nc1ccc(Cl)cc1)=C(C)N2 (stereo not given) | -1.89%
29 | c1cncc(-c2nnc3n2C2(CCCCC2)Cc2ccccc2-3)c1 | 1.15%
30 | COc1ccc2nc(SCc3ccccc3)nc(C)c2c1 | 4.78%
31 | O=C(C(=O)N1CCc2ccccc2C1)N1CCc2ccccc2C1 | 1.24%
32 | CCCS(=O)(=O)N1CCC(CCOc2ccccc2)(C(=O)OCC)CC1 | 6.41%
33 | COc1ccccc1OCc1ccc(C(=O)N2CCN(C)CC2)o1 | 6.16%
34 | CCCc1[nH]nc2c1C(C1CC=CCC1)C(C#N)=C(N)O2 (stereo not given) | -5.43%
35 | CCc1nc(Nc2ccc3nccnc3c2)c2oc3ccccc3c2n1 | -0.08%
36 | CCN1CCN(c2ccc([N+](=O)[O-])cc2C(=O)c2ccc(Cl)cc2)CC1 | 36.6% (active)
37 | Cc1c(Cl)c([N+](=O)[O-])nn1CCCC(=O)NC(C)c1ccccc1 (stereo not given) | 1.69%
38 | COC(=O)c1c(NC(=O)COC(=O)[C@@H](NS(=O)(=O)c2ccccc2)C(C)C)sc2c1CCC2 | 10.2%
39 | c1ccc2[nH]c(-c3nc4ccccc4[nH]3)nc2c1 | 0.38%
40 | CCCc1ccc(OCC(=O)NNC(=S)NC(=O)c2ccco2)cc1 | 10.6%
41 | CCC(c1nnnn1C1CCCC1)N(Cc1cccs1)Cc1cc2cccc(C)c2[nH]c1=O (stereo not given) | 20.4% (active)
42 | Cc1ccc(C(=O)N/C(=C/c2ccc(-c3cccc([N+](=O)[O-])c3)o2)C(=O)NCCCN(C)C)cc1 | 27.8% (active)
43 | CSc1cccc(NC(=S)N(Cc2ccccc2)Cc2ccccn2)c1 | 5.5%
44 | CS(=O)(=O)N(CC(=O)N1CCCC1)Cc1ccccc1 | 1.29%
45 | O=C(CC1NCCNC1=O)Nc1cc(Cl)cc(Cl)c1 (stereo not given) | 0.62%
46 | Cc1ccc2cc(CN(c3ccc(C)c(C)c3)S(C)(=O)=O)c(=O)[nH]c2c1 | -0.43%
47 | CCOC(=O)c1cn(Cc2cccc(C)c2)nn1 | -0.81%
48 | Cn1c(=O)c2c(ncn2CCc2ccccc2)n(C)c1=O | -0.86%
49 | COC(=O)c1ccc(/C=N/OCC(=O)Nc2cc(F)ccc2F)cc1 | 11.1%
50 | O=C(c1cccc(S(=O)(=O)Nc2ccccc2Cl)c1)N1CCN(C(=O)c2ccco2)CC1 | -2.11%

Row | Compound | inhibition
51 | Fc1ccc2nc(-c3ccccc3)nc(SCc3nnc(-c4ccccc4)o3)c2c1 | 2.58%
52 | O=C(Cc1coc2ccc3ccccc3c12)NCc1cccs1 | 1.1%
53 | COc1ccc(C2Nc3ccccc3C(=O)N2Cc2ccccc2)cc1Cn1nnc2ccccc21 (stereo not given) | 27.9% (active)
54 | CCOC(=O)C1CCN(CCC(=O)Nc2cccc(C)c2)CC1 | -5.31%
55 | COC(=O)c1ccc(C(NC(=O)OCc2ccccc2)/C(C)=C/[C@@H](C)C(=O)NCc2ccc(OC)c(OC)c2)cc1 (stereo not given in full) | 21.5% (active)
56 | O=C(O)CCC(=O)Nc1nc2ccc([N+](=O)[O-])cc2s1 | -1.24%
57 | Cc1ccc(Cl)cc1N1CCN(C(=O)c2cccc3c(=O)c(C)c(-c4ccccc4)oc23)CC1 | 4.2%
58 | COc1ccc(-c2cc(-c3ccc(N)cc3)nc(N)c2C#N)cc1OC | 7.06%
59 | O=C(O)/C=C/c1cn(Cc2ccccc2)nc1-c1cccs1 | 20.8% (active)
60 | OC(COc1cccc(OCC(O)CN2CCCC2)c1)CN1CCCC1 (stereo not given) | 6.73%
61 | Cc1ccc(S(=O)(=O)NC(C(=O)N2CCOCCOCCOCCOCC2)c2ccccc2)cc1 (stereo not given) | 5.72%
62 | CCCC(=O)Nc1nc2ccc(NC(=O)c3c(F)c(F)c(OC)c(F)c3F)cc2s1 | 33.9% (active)
63 | Cn1cnnc1SCC(=O)NNC(=O)COc1ccc(Br)cc1 | 10.5%
64 | CCC(=O)Nc1cccc(NC(=O)CSc2nnnn2C2CCCC2)c1 | 3.57%
65 | O=C(O)/C(=C/c1cccnc1)NC(=O)c1ccccc1 | -1.58%
66 | Cc1ncc([N+](=O)[O-])n1CCOC(=O)c1ccc(Br)cc1 | -0.91%
67 | CCc1ccc(CNC(=O)C2CCCN(c3nc4ccccc4o3)C2)cc1 (stereo not given) | 26.4% (active)
68 | CCOP(=O)(OCC)C(Nc1cccc(C)c1)c1ccc(F)cc1 (stereo not given) | 6.17%
69 | O=C(Nc1ccc(N2C(=O)c3cccc4cccc(c34)C2=O)cc1)c1ccc(N2CCCCC2)c([N+](=O)[O-])c1 | -0.12%
70 | OCCCN1c2ccccc2Nc2nnc(-c3ccccc3)cc21 | -7.91%
71 | O=C(c1cccc(C(=O)N2CCc3ccccc32)n1)N1CCc2ccccc21 | 10.5%
72 | CCC1(CC)NC(=O)N(CC(=O)OCC(=O)NC(=O)c2ccccc2)C1=O | 1.96%
73 | CC(=O)N1CCN(CC(=O)Nc2ccc(SC(F)F)cc2)CC1 | 4.16%
74 | COc1cc(NC(=S)N2CCCC(C)C2)cc(OC)c1OC (stereo not given) | -1.31%
75 | CCC(=O)Nc1sc(C(=O)Nc2ccccc2)c(C)c1C(=O)OC | 7.74%

Row | Compound | inhibition
76 | c1ccc(-c2ccccc2OCCN2CCCCC2)cc1 | 22.3% (active)
77 | CCOC(=O)C1CCN(C(=O)/C=C/c2cc(OC)c(OC)c(OC)c2)CC1 | -1.4%
78 | COC(=O)C1C(=O)NCC1c1ccc(C)cc1 (stereo not given) | -2.75%
79 | OCC1(CCc2ccccc2)CCN(Cc2ccc3nsnc3c2)CC1 | 22.8% (active)
80 | CC(Oc1ccc(Cl)cc1)C(=O)OCC(=O)Nc1ncc(Cl)cc1Cl (stereo not given) | 2.64%
81 | CNC(=O)COC(=O)c1cc(-c2ccc(OC)cc2)nc2ccccc12 | 3.85%
82 | CCn1cc(C(=O)NCc2ccc3c(c2)OCO3)c2cc(OC)c(OC)cc2c1=O | 1.79%
83 | CCCn1nc(C(=O)N2CCCc3ccccc32)c2ccccc2c1=O | 3.23%
84 | CC(NC(=O)COC(=O)C1CCN(S(=O)(=O)c2ccccc2C(F)(F)F)CC1)c1ccccc1 (stereo not given) | -0.58%
85 | COc1ccccc1N(C(=O)Cn1nnc2ccccc21)C(C(=O)NCc1ccco1)c1ccc(C)o1 (stereo not given) | 21.5% (active)
86 | Oc1ccc(-c2[nH]ncc2-c2nc3ccccc3s2)c(O)c1 | 62.6% (active)
87 | Cc1cc(C)c(OCCN2CC(C)OC(C)C2)c(Br)c1 (stereo not given) | 9.03%
88 | COc1ccc(-c2nn(-c3ccccc3)cc2CN2CCCO2)c(F)c1 | 3.17%
89 | O=C(Nc1ccccc1N1CCN(c2ccccc2)CC1)c1cccc(F)c1 | 44.1% (active)
90 | Cc1cccc(NC(=S)NC23CN4CN(CN(C4)C2)C3)c1 | -0.45%
91 | O=C1c2cccc3cccc(c23)C(=O)N1CCCCCc1n[nH]c(=S)o1 | 5.39%
92 | Oc1ccccc1C=NC1CCCCC1N=Cc1ccccc1O (stereo not given) | 4.16%
93 | COc1ccc2[nH]c3c(=O)n(Cc4ccco4)cnc3c2c1 | 1.7%
94 | COn1c(-c2ccc(Cl)cc2Cl)nc2ncccc21 | 5.03%
95 | COc1ccc(F)cc1C(=O)C1CCCN(C(=O)CCc2ccccn2)C1 (stereo not given) | 6.35%
96 | COc1ccc(OC)c(CNC(=O)C2CCCN(c3nc4ccccc4o3)C2)c1 (stereo not given) | 7.8%
97 | COc1ccc2nc(Nc3nc4ccc(NC(C)=O)cc4s3)sc2c1 | -4.47%
98 | O=C(CN1CCN(C(=O)c2ccco2)CC1)Nc1ccc2c(c1)OCO2 | 0.97%
99 | CN1CCN(C(=O)/C(=C\c2cccs2)NC(=O)c2cccs2)CC1 | -0.85%
100 | Cc1nc([N+](=O)[O-])c(NCCCO)n1Cc1ccccc1 | -2.13%
